Laboratory results from ChEMBL document CHEMBL1141286, “Benzochromenones from the marine crinoid Comantheria rotula inhibit hypoxia-inducible factor-1 (HIF-1) in cell-based reporter assays and differentially suppress the growth of certain tumor cell lines” (J Nat Prod, 2007).
Active and inactive are the calls of the source.

Experiments:
[1] = system: SF-539; test: Growth inhibition of human SF539 cells; format: functional
[2] = system: KM12; test: Growth inhibition of human KM12 cells; format: functional
[3] = system: Malme-3M; test: Growth inhibition of human MALME-3M cells; format: functional
[4] = Growth inhibition of human OVACAR3 cells; format: functional
[5] = system: IGROV-1; test: Growth inhibition of human IGROV1 cells; format: functional
[6] = system: DU-145; test: Growth inhibition of human DU145 cells; format: functional
[7] = system: SK-MEL-5; test: Growth inhibition of human SK-MEL5 cells; format: functional
[8] = system: NCI-H522; test: Growth inhibition of human NCI-H522 cells; format: functional
[9] = system: HCT-116; test: Growth inhibition of human HCT116 cells; format: functional
[10] = Inhibition of 1,10-phenanthroline-induced HIF1 activation in T47D cells by TK-luciferase assay; format: cell-based; conditions: Homo sapiens
Method in brief: (§1)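 HIF-1 reporter (pHRE-TK-Luc) assays in transfected PC-3 or T47D cells; HIF-1 induced by hypoxia or by the hypoxia mimetic 1,10-phenanthroline (10 μM); compounds at half-log concentrations; luciferase activity measured; IC50 from experiments in triplicate.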

[11] = system: A549; test: Growth inhibition of human A549 cells; format: functional
[12] = system: HCT-15; test: Growth inhibition of human HCT15 cells; format: functional
[13] = system: UACC-257; test: Growth inhibition of human UACC257 cells; format: functional
[14] = system: T47D; test: Growth inhibition of human T47D cells; format: functional
[15] = system: HT-29; test: Growth inhibition of human HT29 cells; format: functional
[16] = system: SK-OV-3; test: Growth inhibition of human SK-OV3 cells; format: functional
[17] = system: SW-620; test: Growth inhibition of human SW620 cells; format: functional
[18] = system: 786-0; test: Growth inhibition of human 786-0 cells; format: functional
[19] = system: PC-3; test: Growth inhibition of human PC3 cells; format: functional
[20] = system: SF-295; test: Growth inhibition of human SF295 cells; format: functional
[21] = system: COLO 205; test: Growth inhibition of human COLO205 cells; format: functional
[22] = system: MCF7; test: Growth inhibition of human MCF7 cells; format: functional
[23] = system: CCRF-CEM; test: Growth inhibition of human CCRF-CEM cells; format: functional
[24] = system: A498; test: Growth inhibition of human A498 cells; format: functional
[25] = system: T47D; test: Inhibition of 1,10-phenanthroline-induced VEGF protein secretion in human T47D cells at 10 uM after 16 hrs by ELISA; format: functional, cell-based
Method in brief: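 T47D cells stimulated with 1,10-phenanthroline, compound at 10 μM; secreted VEGF in conditioned media by ELISA, normalized to cell-lysate protein.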

[26] = system: SR; test: Growth inhibition of human SR cells; format: functional
[27] = system: NCI-H460; test: Growth inhibition of human NCI-H460 cells; format: functional
[28] = system: OVCAR-4; test: Growth inhibition of human OVACAR4 cells; format: functional
[29] = system: M14; test: Growth inhibition of human M14 cells; format: functional
[30] = system: SF-268; test: Growth inhibition of human SF268 cells; format: functional
[31] = Inhibition of 1,10-phenanthroline-induced HIF1 activation in PC3 cells by TK-luciferase assay; format: cell-based; conditions: Homo sapiens, PC-3; method in brief: as §1
[32] = system: NCI/ADR-RES; test: Growth inhibition of human NCI/ADR-RES cells; format: functional
[33] = system: SK-MEL-28; test: Growth inhibition of human SK-MEL28 cells; format: functional
[34] = system: ACHN; test: Growth inhibition of human ACHN cells; format: functional
[35] = system: OVCAR-8; test: Growth inhibition of human OVACAR8 cells; format: functional
[36] = system: SK-MEL-2; test: Growth inhibition of human SK-MEL2 cells; format: functional
[37] = system: EKVX; test: Growth inhibition of human EKVX cells; format: functional
[38] = system: UACC-62; test: Growth inhibition of human UACC62 cells; format: functional
[39] = read-out: Log LC50 (the source's name) (converted)

CCCc1cc(=O)c2c(OC)c3c(OC)cc(OC)cc3cc2o1
81.3 µM: GI50 [6] | GI50 [28]
60.3 µM: GI50 [5]
45.7 µM: GI50 [7]
83.2 µM: GI50 [3]
inactive: Activity [25]
35.5 µM: GI50 [12]
32.4 µM: GI50 [8]
38.9 µM: GI50 [4]
85.1 µM: GI50 [27]
> 100 µM: LC50 [1] | TGI ([1]; read-out: Log TGI (converted)) | CC50 [2, 39] | TGI ([2]; read-out: Log TGI (converted)) | CC50 [3, 39] | TGI ([3]; read-out: Log TGI (converted)) | CC50 [4, 39] | TGI ([4]; read-out: Log TGI (converted)) | CC50 [5, 39] | TGI ([5]; read-out: Log TGI (converted)) | CC50 [6, 39] | TGI ([6]; read-out: Log TGI (converted)) | LC50 [7] | TGI ([7]; read-out: Log TGI (converted)) | CC50 [8, 39] | TGI ([8]; read-out: Log TGI (converted)) | TGI ([9]; read-out: Log TGI (converted)) | CC50 [11, 39] | TGI ([11]; read-out: Log TGI (converted)) | CC50 [12, 39] | TGI ([12]; read-out: Log TGI (converted)) | GI50 [13] | LC50 [13] | TGI ([13]; read-out: Log TGI (converted)) | LC50 [14] | TGI ([14]; read-out: Log TGI (converted)) | CC50 [15, 39] | TGI ([15]; read-out: Log TGI (converted)) | GI50 [16] | LC50 [16] | TGI ([16]; read-out: Log TGI (converted)) | GI50 [17] | CC50 [17, 39] | TGI ([17]; read-out: Log TGI (converted)) | LC50 [18] | TGI ([18]; read-out: Log TGI (converted)) | LC50 [19] | TGI ([19]; read-out: Log TGI (converted)) | LC50 [20] | TGI ([20]; read-out: Log TGI (converted)) | GI50 [21] | CC50 [21, 39] | TGI ([21]; read-out: Log TGI (converted)) | LC50 [22] | TGI ([22]; read-out: Log TGI (converted)) | LC50 [23] | LC50 [24] | TGI ([24]; read-out: Log TGI (converted)) | CC50 [26, 39] | TGI ([26]; read-out: Log TGI (converted)) | CC50 [27, 39] | TGI ([27]; read-out: Log TGI (converted)) | LC50 [28] | TGI ([28]; read-out: Log TGI (converted)) | TGI ([29]; read-out: Log TGI (converted)) | GI50 [30] | LC50 [30] | TGI ([30]; read-out: Log TGI (converted)) | LC50 (concentration killing 50% of cells) [32] | TGI ([32]; read-out: Log TGI (converted)) | GI50 [33] | CC50 [33, 39] | TGI ([33]; read-out: Log TGI (converted)) | GI50 [34] | CC50 [34, 39] | TGI ([34]; read-out: Log TGI (converted)) | GI50 [35] | LC50 [35] | TGI ([35]; read-out: Log TGI (converted)) | GI50 [36] | LC50 [36] | TGI ([36]; read-out: Log TGI (converted)) | CC50 [37, 39] | TGI ([37]; read-out: Log TGI (converted)) | GI50 [38] | LC50 (lethal concentration, 50% cell kill) [38] | TGI ([38]; read-out: Log TGI (converted))
16.6 µM: GI50 [14]
51.3 µM: GI50 [19]
> 10 µM: IC50 [31]
91.2 µM: GI50 [18]
74.1 µM: GI50 [32]
58.9 µM: GI50 [11] | GI50 [23]
42.7 µM: GI50 [9]
26.3 µM: GI50 [15]
100 µM: GI50 [1] | TGI ([23]; read-out: Log TGI (converted)) | GI50 [37]
53.7 µM: GI50 [20]
67.6 µM: GI50 [29]
2 µM: IC50 [10]
87.1 µM: GI50 [2]
34.7 µM: CC50 [9, 39] | LC50 (50% lethal concentration) [29]
39.8 µM: GI50 [26]
3.47 µM: GI50 [24]
93.3 µM: GI50 [22]
